Bioassay records: PubChem, Johns Hopkins Ion Channel Center
An excerpt weighted towards active compounds, which were near 2.3% of everything screened.
TRPC4 PAM – allosteric potentiators of mouse TRPC4 channel. Q9QUQ5. HEK293 TRPC4beta/mu-opioid, DAMGO EC20, Fluo-4 Ca2+ flux; stronger effect = higher value. B-score at 10 µM. hit rate 0.42% among 310,000;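 active means B-score of calcium response area above 5 SD of library B-scores, with initial fluorescence ratio within 5 SD of library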;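 further: B-score of integrated fluorescence ratio over time as area under calcium response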
TRPC6 inhibitor – blocks the mouse TRPC6 cation channel; Q61143; HEK293-TRPC6, membrane potential dye, ACh-evoked depolarization; stronger effect = lower value; B-score at 10 µM; hit rate 1.1% among 310,000; AID 2553;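 active means B-score under library mean minus 3 SD, initial fluorescence not abnormally high, positive integrated signal ratio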;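 further: B-score derived from integrated fluorescence ratio over the kinetic read; more negative B-score means stronger inhibition of depolarization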
Target sequence (Q61143 whole entry, looked up): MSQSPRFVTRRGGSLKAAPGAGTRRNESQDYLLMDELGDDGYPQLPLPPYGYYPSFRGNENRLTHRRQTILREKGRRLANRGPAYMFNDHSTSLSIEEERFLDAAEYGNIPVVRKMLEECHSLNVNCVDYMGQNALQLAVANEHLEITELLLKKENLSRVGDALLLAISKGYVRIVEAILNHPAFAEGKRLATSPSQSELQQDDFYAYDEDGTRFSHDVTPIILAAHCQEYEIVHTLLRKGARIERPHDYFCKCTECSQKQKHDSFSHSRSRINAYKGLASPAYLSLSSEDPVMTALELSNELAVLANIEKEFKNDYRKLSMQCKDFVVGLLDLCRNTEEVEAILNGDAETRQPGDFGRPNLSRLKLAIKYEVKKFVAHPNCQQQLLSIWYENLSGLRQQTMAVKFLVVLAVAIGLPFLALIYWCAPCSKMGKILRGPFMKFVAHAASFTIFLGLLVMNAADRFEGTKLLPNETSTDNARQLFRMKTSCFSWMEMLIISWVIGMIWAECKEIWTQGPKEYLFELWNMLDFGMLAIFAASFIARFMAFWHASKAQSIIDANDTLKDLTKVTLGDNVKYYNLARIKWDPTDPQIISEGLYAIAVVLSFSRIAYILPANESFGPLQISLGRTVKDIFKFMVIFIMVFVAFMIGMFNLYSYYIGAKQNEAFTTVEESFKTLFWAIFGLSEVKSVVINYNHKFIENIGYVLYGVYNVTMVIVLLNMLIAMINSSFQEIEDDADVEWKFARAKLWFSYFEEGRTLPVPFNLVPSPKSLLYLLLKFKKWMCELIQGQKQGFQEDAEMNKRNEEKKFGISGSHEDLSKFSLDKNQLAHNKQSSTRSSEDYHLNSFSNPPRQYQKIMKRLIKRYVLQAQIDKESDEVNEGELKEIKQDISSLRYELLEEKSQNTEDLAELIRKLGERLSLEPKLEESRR
TRPC6 act – activates the mouse TRPC6 cation channel; hit rate 0.13% among 310,000; AID 2550; B-score at 10 µM; Q61143; HEK293-TRPC6 membrane potential dye fluorescence; stronger effect = higher value;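 active means B-score of the integrated fluorescence ratio above library mean plus 3 SD, and starting fluorescence ratio within library mean plus 5 SD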;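 further: higher score means more depolarization so channel activation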
TRPC4 inh – TRPC4 (mouse) channel inhibition. HEK293 TRPC4beta/mu-opioid, DAMGO-evoked Fluo4 calcium flux; stronger effect = lower value. AID 2247. hit rate 0.39% among 300,000. Q9QUQ5. B-score at 10 µM;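 active means B-score over 3 SD under the library average, no early fluorescence shift, positive overall ratio signal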
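Material: HEK293 cells with stable TRPC4beta plus mu-opioid receptor expression / Probe or stimulus: DAMGO in two steps, submaximal then maximal / Compound: single concentration per test compound / Technique: kinetic Fluo4 fluorescence imaging of calcium influx / Read-out: per-well B score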
TRPC4 agonist – activators of mouse TRPC4 channel. hit rate 0.49% among 310,000. HEK293 TRPC4beta/mu-opioid, Fluo4 calcium fluorescence; stronger effect = higher value. Q9QUQ5. AID 2237. B-score at 10 µM;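 active means B-score above 5 SD of library B-scores, and initial fluorescence ratio not above library mean plus 5 SD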;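 further: positive B-score marks a calcium rise read as TRPC4 activation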
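Assay system: HEK293 cells stably co-expressing mouse TRPC4beta and mu-opioid receptor / Timing: Fluo4 dye loading 45 min at room temperature, 110 s recording / Signal: Fluo4 calcium-sensitive dye fluorescence, kinetic, 1 Hz baseline / Read-out: integrated baseline-normalised fluorescence ratio, converted to per-well B score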
Numbers without * were called inactive; i = inactive.

SMILES | TRPC4 PAM | TRPC6 inhibitor | TRPC6 act | TRPC4 inh | TRPC4 agonist
Cc1cc(Nc2ccccc2)nc2cc(O)ccc12 | i | i | i | -7* | i
CC1CN(c2nc3c(c(=O)n(Cc4ccc(Cl)c(Cl)c4)c(=O)n3C)n2C)CC(C)O1 (configuration not stated) | 14* | i | i | i | i
CCOc1ccc2c(c1)-c1c(ssc1=S)C(C)(C)N2C(=O)CSC1=NCCS1 | i | i | i | i | i
NC(=O)c1nsc(C(=O)N(Cc2ccc(F)cc2)C(C(=O)NC2CCCC2)c2ccco2)c1N (configuration not stated) | i | i | i | -7* | i
CNC(=O)c1cc2cc(OC)ccc2oc1=O | i | i | i | i | i
Cc1ccnc(N/C=C(/NC(=O)c2ccccc2)C(=O)N/N=C\c2ccc(Cl)cc2)n1 | i | i | i | i | i
CC(=O)c1ccc(N2CCN(C(=O)c3ccc(Cn4c(=S)[nH]c5ccc(N6CCOCC6)cc5c4=O)cc3)CC2)cc1 | 14* | i | i | i | i
Cc1ccc2occ(/C=N/NC(=O)[C@@H](N)Cc3ccccc3)c(=O)c2c1 | 12* | i | i | i | i
C(=N\Nc1ncnc2sc3c(c12)CCC3)/c1ccncc1 | i | i | i | i | i
CCOc1ccc(S(=O)(=O)Nc2cccc(C(=O)NCC(c3ccco3)N(C)C)c2)cc1 (configuration not stated) | i | i | i | i | i
CN(C)CC(=O)N1c2ccccc2Sc2ccc(Cl)cc21 | i | i | i | i | i
Cc1ccc(OCC(=O)NNC(=S)NC(=O)c2ccc(Br)o2)c(C)c1 | 20* | i | i | -6* | 69*
CC1(C)NC(=O)N(CCOCCOc2ccc3ccccc3c2Br)C1=O | 13* | i | i | i | i
O=C(c1ccccc1)c1ccc(OCC(O)CNC2CCCc3ccccc32)cc1 (configuration not stated) | i | i | i | i | i
C/C(=N\NC(=O)c1ccccc1O)c1ccc(NC(=O)Cc2ccccc2)cc1 | i | i | i | i | i
O=[N+]([O-])c1cc(C(F)(F)F)ccc1NC1CCN(Cc2ccccc2)C1 (configuration not stated) | 50* | i | i | i | i
OCC1(CCc2ccccc2)CCN(C/C=C/c2ccccc2)CC1 | i | i | i | i | i
COCCCN1C(=O)c2[nH]nc(-c3ccccc3O)c2C1c1ccc(Cl)cc1 (configuration not stated) | 13* | i | i | i | i
O=C1N[C@@H](Cc2ccccc2)C(=O)N2[C@@H]1C[C@]1(Br)c3ccccc3N(S(=O)(=O)c3ccccc3)[C@H]21 | i | i | i | i | i
O=S(=O)(c1ccc(Cl)cc1Br)N1CCCCC1 | 17* | i | i | i | i
O=C1CC(N2CCN(c3nc4ccccc4s3)CC2)C(=O)N1c1ccc(F)cc1 (configuration not stated) | 14* | i | i | i | i
CCN1CCN(c2ncnc3sc(C)c(-c4ccccc4)c23)CC1 | i | i | i | i | 86*
COc1ccc(-n2nc(C(=O)NCC(=O)NCCCN3CC(C)CC(C)C3)c3ccccc3c2=O)cc1Cl (configuration not stated) | i | i | i | i | 128*
COc1ccc(-c2ccc(CNCc3ccccn3)o2)cc1Cl | i | i | i | -8* | i
c1ccc2cc(OCCCn3ccnc3)ccc2c1 | 11* | i | i | i | 53*
SMILES | TRPC4 PAM | TRPC6 inhibitor | TRPC6 act | TRPC4 inh | TRPC4 agonist
CCc1ccc(NC(=O)C2CCN(S(=O)(=O)c3cnc[nH]3)CC2)cc1 | i | i | i | i | i
C=CCc1cc(Cl)ccc1OCCCn1ccnc1 | 19* | i | i | i | i
OCCNc1nc(NCc2ccccc2)c2ccccc2n1 | i | i | i | -6* | i
Cc1cc(S(=O)(=O)N2CCCC(N(C)CCc3ccccn3)C2)c(C)cc1Cl (configuration not stated) | i | i | i | i | i
CC(C)C1=Nc2cccc3cccc(c23)N1 | i | i | i | -6* | i
O=C(O)C1=C[C@@H](C2CCCCC2)C[C@@H](OCc2ccc(CO)cc2)O1 | i | i | i | i | i
CN(C)C(CNC(=O)NC1CCCCC1)c1cccnc1 (configuration not stated) | i | i | i | i | 105*
CCCCC/C(=N\NC(=O)Nc1ccccc1)c1ccccc1 | i | i | i | i | i
CCOCCn1c(SCc2c(F)cccc2Cl)nc2c1c(=O)[nH]c(=O)n2C | i | i | i | i | i
Cc1ccc(C(=O)NCCC(=O)N2CCC3(CC2)NCCc2[nH]cnc23)cc1C | i | i | i | i | i
Cc1ccc(Cl)cc1NC(=O)CNCC(c1ccccc1)N(C)C (configuration not stated) | i | i | i | i | 118*
CC(C)C(NC(=O)c1ccc(C(C)(C)C)cc1)C(=O)NCC(c1ccccc1)N(C)C (configuration not stated) | i | i | i | -7* | i
O=C(N/N=C/c1ccco1)C1COc2ccccc2O1 (configuration not stated) | i | i | i | i | 111*
CCc1ccc(-c2cc(C)no2)cc1S(=O)(=O)N1CCN(C(=O)c2ccco2)CC1 | i | i | i | i | i
CC1C(=O)N2CCCc3cc(NC(=O)c4ccccc4C(F)(F)F)cc1c32 (configuration not stated) | i | i | i | i | i
O=C(O)CCc1nn2c3ccccc3nc2n(Cc2ccccc2)c1=O | i | i | i | i | i
CCC(C)NCCC(=O)Nc1ccc(Cl)c(S(=O)(=O)Nc2ccc(Cl)cc2)c1 (configuration not stated) | 11* | i | i | i | i
O=C(N/N=C/c1ccc2c(c1)OCO2)c1ccc2ccccc2n1 | i | i | i | i | i
c1ccc(SCc2cn(C[C@H]3CC[C@@H]([C@@H]4CC[C@H](Cn5cc(CSc6ccccc6)nn5)O4)O3)nn2)cc1 | i | i | i | i | i
CCN(CC)c1ncnc2scc(C3COc4ccccc4O3)c12 (configuration not stated) | i | i | i | -7* | i
CC1Cc2ccccc2N1C(=O)CSc1nc2c(c(=O)n(C)c(=O)n2C)n1Cc1ccc(F)cc1 (configuration not stated) | 49* | i | i | i | i
Cc1ccc(Cn2c(C3CCCN3c3nc(-c4ccc(F)cc4)cs3)nc3cc(Cl)c(Cl)cc32)cc1 (configuration not stated) | i | i | i | i | i
O=c1c2ccccc2nnn1CSc1nnc(-c2cccnc2)n1-c1ccccc1F | i | i | i | i | i
CC(C)(CO)NCc1ccccc1OCC(=O)Nc1ccccc1 | i | i | i | i | i
